Key:
[1] = tested on: MCF7; assay: In vitro inhibition of growth of MCF-7 human breast adenocarcinoma using 72 hours continuous exposure; type: functional, cell-based
Summary of the method: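 ATCC MCF-7 cells grown in RPMI 1640 with 10 nM calcium leucovorin as folate source, 10% dialyzed fetal calf serum, penicillin, streptomycin and sodium pyruvate (110 μg/mL). Cells seeded at 15000/well, preincubated 24 h at 37 °C, then exposed 72 h (37 °C, 5% CO2), triplicate per concentration. Growth read by MTT reduction, formazan dissolved in DMSO, A570 (reference 750 nm), against a cell-number standard curve.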

[2] = tested on: MOLT-4; assay: Compound was evaluated for inhibition of [3H]methotrexate uptake into MOLT-4 cells; type: functional, cell-based; conditions: Homo sapiens
[3] = tested on: MOLT-4; assay: In vitro inhibitory activity against MOLT-4 T-cell leukemia cell AICAR transformylase; type: functional, cell-based, Homo sapiens; conditions: for IC50: Homo sapiens, MOLT-4
[4] = target: GAR transformylase (Sus scrofa); assay: In vitro inhibition of hog liver GAR transformylase with (6R)-10-formyl-FH4 as cofactor

Cc1cc(C(=O)NC(CCC(=O)O)C(=O)O)ccc1NCCCc1c(N)nc(N)nc1O (stereo unspecified)
IC50 [1]: 0.25 µM
IC50 [2]: 1.3 µM

Nc1nc(N)c(CCCNc2ccc(C(=O)NC(CCC(=O)O)C(=O)O)cc2F)c(O)n1 (stereo unspecified)
IC50 [1]: 0.063 µM
IC50 [3]: 133 µM
IC50 [2]: 1 µM

Nc1nc(N)c(CCCCc2ccc(C(=O)N[C@@H](CCC(=O)O)C(=O)O)cc2)c(=O)[nH]1 [DIDEAZAACYCLOTETRAHYDROFOLIC ACID]
IC50 [1]: 0.061 µM
IC50 [2]: 0.9 µM

Nc1nnc(C2CCN(c3ccc(C(=O)NC(CCC(=O)O)C(=O)O)cc3)C2=O)c(O)n1 (stereo unspecified)
IC50 [1]: > 100 µM
IC50 [2]: > 100 µM

Nc1nc(N)c(CCCOc2ccc(C(=O)NC(CCC(=O)O)C(=O)O)cc2)c(O)n1 (stereo unspecified)
IC50 [1]: 0.085 µM
IC50 [2]: 1.1 µM

Nc1nc(N)c(CCCNc2ccc(C(=O)N[C@@H](CCC(=O)O)C(=O)O)cc2)c(O)n1
IC50 [4]: 3 µM
IC50 [2]: 1.2 µM

Nc1nc(N)c(CCCSc2ccc(C(=O)NC(CCC(=O)O)C(=O)O)cc2)c(O)n1 (stereo unspecified)
IC50 [1]: 0.023 µM
IC50 [3]: 25.8 µM
IC50 [2]: 0.8 µM

Nc1nc(N)c(CCCNc2ccc(C(=O)NC(CCC(=O)O)C(=O)O)c(Cl)c2)c(O)n1 (stereo unspecified)
IC50 [1]: 0.115 µM
IC50 [3]: 182 µM
IC50 [2]: 0.7 µM

COc1cc(C(=O)NC(CCC(=O)O)C(=O)O)ccc1NCCCc1c(N)nc(N)nc1O (stereo unspecified)
IC50 [1]: 5 µM
IC50 [2]: 1 µM

Nc1nc(O)c2c(n1)NCC(CCc1ccc(C(=O)NC(CCC(=O)O)C(=O)O)cc1)C2 (stereo unspecified)
IC50 [1]: 0.018 µM
IC50 [2]: 1.5 µM

Nc1nc(N)c(CCCNc2ccc(C(=O)NC(CCC(=O)O)C(=O)O)c(F)c2)c(O)n1 (stereo unspecified)
IC50 [1]: 0.033 µM
IC50 [3]: 79.3 µM
IC50 [2]: 0.7 µM

Nc1nc(N)c(CCCCNc2ccc(C(=O)NC(CCC(=O)O)C(=O)O)cc2)c(O)n1 (stereo unspecified)
IC50 [1]: 5 µM
IC50 [2]: 1.5 µM

Nc1ncnc(O)c1CCCNc1ccc(C(=O)NC(CCC(=O)O)C(=O)O)cc1 (stereo unspecified)
IC50 [1]: > 50 µM
Inhibition [3]: 26%
IC50 [2]: 2 µM

Source: ChEMBL document CHEMBL1125435, “Synthesis and biological activity of open-chain analogues of 5,6,7,8-tetrahydrofolic acid--potential antitumor agents” (J Med Chem, 1992)
